ChEMBL document CHEMBL1126969, “Antipsoriatic anthrones with modulated redox properties. 1. Novel 10-substituted 1,8-dihydroxy-9(10H)-anthracenones as inhibitors of 5-lipoxygenase” (J Med Chem, 1993)

Legend:
[1] = biological target: T1, Arachidonate 5-lipoxygenase (Bos taurus, UniProt Q9BEG3); assay: Inhibitory activity against 5-lipoxygenase (inhibition of 5-HETE and LTB4 biosynthesis) in bovine polymorphonuclear leukocytes (PMNL).; assay type: cell-based
T1 sequence (Q9BEG3 whole entry): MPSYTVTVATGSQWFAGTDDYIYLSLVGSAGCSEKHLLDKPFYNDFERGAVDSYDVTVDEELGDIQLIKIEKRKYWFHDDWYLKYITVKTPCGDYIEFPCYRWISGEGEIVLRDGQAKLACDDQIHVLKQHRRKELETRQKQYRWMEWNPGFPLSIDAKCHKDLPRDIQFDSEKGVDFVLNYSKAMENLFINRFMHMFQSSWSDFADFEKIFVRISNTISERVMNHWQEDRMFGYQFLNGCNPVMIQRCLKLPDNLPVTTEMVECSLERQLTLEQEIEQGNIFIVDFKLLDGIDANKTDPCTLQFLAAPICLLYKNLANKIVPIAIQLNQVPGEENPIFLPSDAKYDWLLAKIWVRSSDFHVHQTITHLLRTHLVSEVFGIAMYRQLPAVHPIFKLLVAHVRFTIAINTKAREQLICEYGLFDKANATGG

[2] = Reducing activity against 2,2-diphenyl-1-picrylhydrazyl; assay type: ADME
[3] = Deoxyribose-damaging property as a measure of hydroxyl-radical formation (uM test compound)
[4] = biological target: T2, Arachidonate 5-lipoxygenase (Bos taurus) (UniProt Q9BEG3); assay: Inhibitory activity against 5-lipoxygenase (inhibition of 5-HETE and LTB4 biosynthesis) in bovine polymorphonuclear leukocytes (PMNL) at 30 uM; assay type: cell-based
T2 sequence (whole entry): T1 sequence (Q9BEG3 whole entry)
Summary of the method: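 Bovine PMNL from EDTA blood, platelets removed, 1×10^7 cells/mL in PBS pH 7.4. Compound (DMSO, 0.4% final) preincubated 15 min at 37 °C, then stimulated with CaCl2 2 mM and A23187 20 μM for 10 min. Stopped with methanol/acetonitrile containing NDGA and PGB2 marker. LTB4 (280 nm) and 5-HETE (232 nm) quantified by RP-HPLC against internal and external standards.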

[5] = Reducing activity against 2,2-diphenyl-1-picrylhydrazyl with an equimolar amount of the test compound; c = Not reactive; assay type: ADME
[6] = Deoxyribose-damaging property as a measure of hydroxyl-radical formation (uM of malondialdehyde/mmol of deoxyribose released by 75 uM test compound)
Summary of the method: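 2-Deoxy-D-ribose (2 mM) with FeCl3 (0.1 mM) in 30 mM KH2PO4-KOH buffer pH 7.4, compound at 75 μM final (acetonitrile vehicle, fresh stocks), 2 h at 37 °C. TBA/trichloroacetic acid added, heated 100 °C 15 min, acidified, extracted into butanol, A532 read. Calibrated against malondialdehyde standard; expressed as μmol MDA/mmol deoxyribose.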

Row | Compound | IC50 [1] [nM] | kDPPH [2] [M⁻¹ s⁻¹] | Deoxyribose degradation (uM of MDA mM-1) [3] | inhibition [4] [%] | kDPPH [5] | Deoxyribose degradation (uM of MDA mM-1) [6]
1 | O=C1c2c(O)cccc2C(C(=O)Cc2ccc(OCc3ccccc3)cc2)c2cccc(O)c21 | 600 | 13.3 | < 0.2 | – | – | –
2 | CC(=O)Oc1cccc2cc3cccc(OC(C)=O)c3c(OC(C)=O)c12 [TRIACETOXYANTHRENE] | – | – | – | 15 | Not Active | < 0.15
3 | O=C1c2c(O)cccc2C(C(=O)Cc2ccc(O)cc2)c2cccc(O)c21 | – | 14.7 | 0.36 | – | – | –
4 | O=C1c2c(O)cccc2C(C(=O)CCCc2ccccc2)c2cccc(O)c21 | 300 | 10.1 | < 0.2 | – | – | –
5 | O=C1c2c(O)cccc2C(C(=O)Cc2ccc(OCc3ccccc3)c(OCc3ccccc3)c2)c2cccc(O)c21 | – | 15 | < 0.2 | 34 | – | –
6 | O=C1c2c(O)cccc2Cc2cccc(O)c21 [ANTHRALIN] | – | 24.2 | – | – | – | –
7 | O=C(O)c1ccc(C=C2c3cccc(O)c3C(=O)c3c(O)cccc32)cc1 | – | < 1 | < 0.15 | < 10 | – | –
8 | O=C1c2c(O)cccc2C(C(=O)Cc2ccccc2)c2cccc(O)c21 | – | 16.4 | < 0.2 | – | – | –
9 | COc1ccc(CC(=O)C2c3cccc(O)c3C(=O)c3c(O)cccc32)cc1 | 500 | 15.1 | < 0.2 | – | – | –
10 | COc1ccc(CCC(=O)C2c3cccc(O)c3C(=O)c3c(O)cccc32)cc1OC | 17000 | 8.7 | < 0.2 | – | – | –
11 | O=C1c2c(O)cccc2C(=Cc2ccc(C(F)(F)F)cc2)c2cccc(O)c21 | – | < 1 | < 0.15 | 33 | – | –
12 | Cc1ccc(C=C2c3cccc(O)c3C(=O)c3c(O)cccc32)cc1 | – | < 1 | < 0.15 | 23 | – | –
13 | CC(Cc1ccc(O)c(O)c1)C(C)Cc1ccc(O)c(O)c1 (stereo unspecified) [NORDIHYDROGUAIARETIC ACID] | – | > 100 | – | – | – | 0.23
14 | COc1ccc(CCC(=O)C2c3cccc(O)c3C(=O)c3c(O)cccc32)cc1 | 1000 | 7.4 | 1.4 | – | – | –
15 | COc1ccc(C=C2c3cccc(O)c3C(=O)c3c(O)cccc32)cc1OC | – | < 1 | < 0.15 | < 10 | – | –
16 | O=C1c2c(O)cccc2C(C(=O)CCc2ccccc2)c2cccc(O)c21 | – | 10.3 | < 0.2 | – | – | –
17 | COc1ccc(C=C2c3cccc(O)c3C(=O)c3c(O)cccc32)cc1 | – | < 1 | < 0.15 | < 10 | – | –
18 | O=C1c2c(O)cccc2C(C(=O)Cc2ccc([N+](=O)[O-])cc2)c2cccc(O)c21 | – | 63.7 | < 0.2 | – | – | –
19 | O=C1c2c(O)cccc2C(=CCCc2ccccc2)c2cccc(O)c21 | – | < 1 | < 0.15 | – | – | –
20 | O=C1c2c(O)cccc2C(=Cc2ccccc2)c2cccc(O)c21 | – | < 1 | < 0.15 | 34 | – | –
21 | O=C1c2c(O)cccc2C(=Cc2ccc(O)cc2)c2cccc(O)c21 | 4000 | > 100 | < 0.15 | – | – | –

Row | Compound | IC50 [1] [nM] | kDPPH [2] [M⁻¹ s⁻¹] | Deoxyribose degradation (uM of MDA mM-1) [3] | inhibition [4] [%] | kDPPH [5] | Deoxyribose degradation (uM of MDA mM-1) [6]
22 | O=C1c2c(O)cccc2C(C(=O)Cc2ccc(O)c(O)c2)c2cccc(O)c21 | 11000 | > 100 | – | – | – | 6.26
23 | COc1cc(C=C2c3cccc(O)c3C(=O)c3c(O)cccc32)cc(OC)c1OC | – | < 1 | < 0.15 | 10 | – | –
24 | O=C1c2c(O)cccc2C(C(=O)Cc2cc(OCc3ccccc3)c(OCc3ccccc3)c(OCc3ccccc3)c2)c2cccc(O)c21 | – | 15.3 | – | – | – | < 0.2
25 | O=C1c2c(O)cccc2C(C(=O)CCc2ccc(O)cc2)c2cccc(O)c21 | 1000 | 7.8 | 2.5 | – | – | –
26 | O=C1c2c(O)cccc2C(C(=O)CCc2ccc(OCc3ccccc3)cc2)c2cccc(O)c21 | 2000 | 8.8 | < 0.2 | – | – | –
27 | COC(=O)c1ccc(C=C2c3cccc(O)c3C(=O)c3c(O)cccc32)cc1 | – | < 1 | < 0.15 | < 10 | – | –
28 | O=C1c2c(O)cccc2C(C(=O)/C=C/c2ccccc2)c2cccc(O)c21 | – | > 100 | – | – | – | 1.66
29 | COc1c(OC)c(OC(C)=O)c2cc(Cl)ccc2c1OC(C)=O [LONAPALENE] | – | – | – | – | Not Active | < 0.15
30 | COc1cc(CCC(=O)C2c3cccc(O)c3C(=O)c3c(O)cccc32)cc(OC)c1OC | – | 10.3 | < 0.2 | – | – | –
31 | O=C1c2c(O)cccc2C(=CCCCCc2ccccc2)c2cccc(O)c21 | – | < 1 | < 0.15 | 0 | – | –
32 | O=C1c2c(O)cccc2C(=CCc2ccccc2)c2cccc(O)c21 | – | < 1 | < 0.15 | 30 | – | –
33 | CCCC(=O)C1c2cccc(O)c2C(=O)c2c(O)cccc21 [BUTANTRONE] | 33000 | 7 | 0.24 | – | – | –
34 | O=C1c2c(O)cccc2C(C(=O)Cc2cc(O)c(O)c(O)c2)c2cccc(O)c21 | – | > 100 | – | – | – | 2.99
35 | CC(C)(C)c1cc(CC(=O)C2c3cccc(O)c3C(=O)c3c(O)cccc32)cc(C(C)(C)C)c1O | – | > 100 | < 0.2 | – | – | –
36 | O=C1c2c(O)cccc2C(=Cc2ccc(O)c(O)c2)c2cccc(O)c21 | 500 | > 100 | – | – | – | 0.44
37 | O=C1c2c(O)cccc2C(C(=O)CCCCc2ccccc2)c2cccc(O)c21 | 2000 | 10.1 | < 0.2 | – | – | –
38 | N#Cc1ccc(C=C2c3cccc(O)c3C(=O)c3c(O)cccc32)cc1 | – | < 1 | < 0.15 | 34 | – | –
39 | O=C1c2c(O)cccc2C(C(=O)/C=C/c2ccc([N+](=O)[O-])cc2)c2cccc(O)c21 | 6000 | > 100 | – | – | – | 0.88
40 | COc1cccc(/C=C/C(=O)C2c3cccc(O)c3C(=O)c3c(O)cccc32)c1 | 3000 | > 100 | – | – | – | –
41 | O=C1c2c(O)cccc2C(=Cc2ccc([N+](=O)[O-])cc2)c2cccc(O)c21 | 2000 | < 1 | < 0.15 | – | – | –
42 | O=C1c2c(O)cccc2C(=CCCCc2ccccc2)c2cccc(O)c21 | – | < 1 | < 0.15 | 21 | – | –
